Hits are enriched below; roughly 1.3% of the tested compounds scored in any of these assays.
PLCg1 inh = inhibitors of human phospholipase C gamma1; P19174; purified PLC-gamma1, fluorogenic substrate, fluorescence; inhibition, % at 12.2 µM; hit rate 0.84% among 370,000; AID 720700
Arrestin-AP2 inh = human beta-arrestin and AP2 interaction inhibition; FITC-arrestin peptide / GST-AP2 beads, flow cytometry; AP2 beta2 appendage carries R879A mutation; inhibition, % at 10 µM; hit rate 0.31% among 340,000;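 active means inhibition above a set limit, near 3 SD of compounds lacking own fluorescence, cut at about 54% in these data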;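 further: plate controls were DMSO wells for no effect and 5 µM unlabelled arrestin peptide for full effect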
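System: GST-AP2 R879A glutathione beads. Medium: PBS with 0.05% Tween 20 and 0.1% BSA. Also added: FITC-arrestin peptide, 50 nM. Incubation: 12 min plus 1 h, RT. Measured by: high-throughput flow cytometry of beads, ex 488, em 535 nm. Evaluation: percent drop in bead-associated FITC signal.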
NTR1 ag = agonists of human neurotensin receptor NTR1; activation, % at 20 µM; NTR1-U2OS beta-arrestin-GFP spot imaging, agonist mode; AID 493036; hit rate 0.17% among 330,000;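 active means activation at or above 40% of the spot to cytoplasm intensity ratio, with at least 20 cells analyzed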;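 further: 0% = DMSO without peptide and 100% = 100 nM NTR1 peptide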
PLC-beta3 inh = inhibitors of human phospholipase C beta3; Q01970; Purified PLC-beta3, fluorogenic substrate, fluorescence; inhibition, % at 12.2 µM; hit rate 0.18% among 370,000; AID 720704; in the data active means inhibition above about 11%;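 further: 0% = median of compound wells on plate and 100% = full blocker control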
Target sequence (Q01970 whole entry, looked up): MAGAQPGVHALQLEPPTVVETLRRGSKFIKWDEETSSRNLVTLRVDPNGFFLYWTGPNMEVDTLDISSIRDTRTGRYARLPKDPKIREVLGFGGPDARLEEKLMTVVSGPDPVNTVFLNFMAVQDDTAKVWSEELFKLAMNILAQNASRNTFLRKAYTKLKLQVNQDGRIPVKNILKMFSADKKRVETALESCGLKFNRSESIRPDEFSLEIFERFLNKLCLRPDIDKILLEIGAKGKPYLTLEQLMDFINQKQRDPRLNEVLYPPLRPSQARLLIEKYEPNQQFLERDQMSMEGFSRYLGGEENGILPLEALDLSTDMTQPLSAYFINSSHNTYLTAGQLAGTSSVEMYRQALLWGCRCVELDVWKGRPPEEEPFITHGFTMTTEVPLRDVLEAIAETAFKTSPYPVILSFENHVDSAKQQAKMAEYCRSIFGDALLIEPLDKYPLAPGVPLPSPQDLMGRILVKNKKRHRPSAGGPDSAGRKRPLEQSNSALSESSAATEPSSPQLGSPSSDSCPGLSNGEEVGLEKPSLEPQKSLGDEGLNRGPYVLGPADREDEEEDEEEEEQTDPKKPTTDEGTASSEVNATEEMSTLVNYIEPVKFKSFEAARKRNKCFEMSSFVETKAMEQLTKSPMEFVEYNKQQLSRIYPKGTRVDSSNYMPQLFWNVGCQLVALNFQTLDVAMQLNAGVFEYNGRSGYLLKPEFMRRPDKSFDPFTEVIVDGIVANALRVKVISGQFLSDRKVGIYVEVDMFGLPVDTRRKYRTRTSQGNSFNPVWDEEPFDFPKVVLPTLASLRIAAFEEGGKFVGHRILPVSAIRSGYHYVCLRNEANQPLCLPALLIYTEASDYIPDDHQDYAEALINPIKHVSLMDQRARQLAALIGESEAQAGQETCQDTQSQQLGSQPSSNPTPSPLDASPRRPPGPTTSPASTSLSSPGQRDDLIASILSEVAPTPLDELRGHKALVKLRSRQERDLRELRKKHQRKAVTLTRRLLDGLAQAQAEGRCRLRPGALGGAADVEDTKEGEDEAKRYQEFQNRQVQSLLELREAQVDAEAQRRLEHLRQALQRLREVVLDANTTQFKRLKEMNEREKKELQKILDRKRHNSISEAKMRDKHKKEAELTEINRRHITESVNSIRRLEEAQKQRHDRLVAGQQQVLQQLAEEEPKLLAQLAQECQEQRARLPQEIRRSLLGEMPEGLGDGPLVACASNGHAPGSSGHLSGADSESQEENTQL
PLCgamma1 ctr = PLC-gamma1 inhibition, counter-screen for PLC-beta3 hits. shares compounds with PLCg1 inh. purified PLC-gamma1, fluorogenic substrate, fluorescence. inhibition, % at 12.3 µM. hit rate 3.1% among 3,300. AID 743258
PLCb3 confirm = confirmation of human PLC-beta3 inhibitors. shares compounds with PLCg1 inh. purified PLC-beta3, fluorogenic substrate fluorescence. inhibition, % at 12.3 µM. hit rate 1% among 3,300; in the data active means inhibition above about 11%
* marks the source's active call; other numbers are inactive results. Unless noted, no stated cut-off is given here; in the data, active means inhibition above about 9.5%; inactive means the rest.

Screening Cc1cc(-c2ccccc2)nc(N/N=C/c2ccc(O)cc2)n1 returned PLCg1 inh -8, Arrestin-AP2 inh 14, NTR1 ag 2 and PLC-beta3 inh -12.
For S=C1NNC2(NN1)C1CC3CC(C1)CC2C3 the results were PLCg1 inh 6, Arrestin-AP2 inh 9, NTR1 ag -2 and PLC-beta3 inh 4.
CC/C(Cc1ccccc1)=N/NC(=O)CNC(=O)c1ccc(Cl)cc1Cl was read as PLCg1 inh 11*, Arrestin-AP2 inh -1, NTR1 ag 1, PLC-beta3 inh -1, PLCgamma1 ctr -5 and PLCb3 confirm -2.
O=C(Nc1nc(C2C3CC4CC(C3)CC2C4)cs1)c1cc2cc([N+](=O)[O-])ccc2oc1=O (stereo not drawn) was read as PLCg1 inh 14*, Arrestin-AP2 inh -13, NTR1 ag 4, PLC-beta3 inh 8, PLCgamma1 ctr 6 and PLCb3 confirm -1.
For COCCSc1ccccc1C(=O)Nc1nncs1 the results were PLCg1 inh 10*, Arrestin-AP2 inh 6, NTR1 ag -1, PLC-beta3 inh 4, PLCgamma1 ctr -1 and PLCb3 confirm 1.
`Cc1cc(C(F)F)n2nc(C(=O)Nc3cccc(S(=O)(=O)N4CCOCC4)c3)nc2n1` gave PLCg1 inh -5, Arrestin-AP2 inh 45, NTR1 ag 2 and PLC-beta3 inh -7.
For CC(C)CN1C(=O)[C@]2(CC(=O)N(C)C2c2ccccc2)c2cc(-n3cc(CCCC#N)nn3)ccc21 (stereo partly drawn) the results were PLCg1 inh 0 and PLC-beta3 inh 0.
Screening CC(C)CNC(=O)CSc1n[nH]c(=O)n1CCc1ccccc1 returned PLCg1 inh 13*, Arrestin-AP2 inh -4, NTR1 ag 2, PLC-beta3 inh -2, PLCgamma1 ctr -1 and PLCb3 confirm -2.
Screening COc1ccc(OC)c(S(=O)(=O)NCCCN2CCOCC2)c1 returned PLCg1 inh 12*, Arrestin-AP2 inh 0, NTR1 ag 1, PLC-beta3 inh -2, PLCgamma1 ctr -7 and PLCb3 confirm -1.
Screening OC(CN1CCN(c2ncc(C(F)(F)F)cc2Cl)CC1)c1ccccc1 (stereo not drawn) returned PLCg1 inh 13*, Arrestin-AP2 inh 21, NTR1 ag 0, PLC-beta3 inh 2, PLCgamma1 ctr -6 and PLCb3 confirm -4.
Screening CC1(C(=O)NCc2cccc(C(F)(F)F)c2)CCN1Cc1ccc(-c2ccccc2)o1 (stereo not drawn) returned PLCg1 inh 9.6*, PLC-beta3 inh -1, PLCgamma1 ctr -1 and PLCb3 confirm -2.
`CCCCCCOc1ccc(C(=O)O)cc1C#N` gave PLCg1 inh 9.8*, Arrestin-AP2 inh 3, NTR1 ag 0, PLC-beta3 inh -5, PLCgamma1 ctr -4 and PLCb3 confirm -4.
For CCOc1cc(CCNC(=O)c2cc3ccsc3n2C)ccc1OC the results were PLCg1 inh 2 and PLC-beta3 inh 3.
O=C(Nc1ccccc1Cl)c1cc(C2CCCN(C(=O)CCc3ccccc3)C2)on1 (stereo not drawn) was read as PLCg1 inh 9.8*, PLC-beta3 inh 3, PLCgamma1 ctr -1 and PLCb3 confirm 0.
`COc1cc(/C=N/NC(=O)c2cccc([N+](=O)[O-])c2)ccc1OCc1ccccc1` gave PLCg1 inh 8, Arrestin-AP2 inh 12, NTR1 ag 4 and PLC-beta3 inh 0.
For OCc1nc2ccccc2n1CCCCOc1ccccc1 the results were PLCg1 inh 0, Arrestin-AP2 inh -11, NTR1 ag 0 and PLC-beta3 inh 0.
`O=C(O)C[C@H]1c2cc(F)ccc2S(=O)(=O)N1C1CCCC1` gave PLCg1 inh 10*, Arrestin-AP2 inh -6, NTR1 ag -1, PLC-beta3 inh 1, PLCgamma1 ctr 6 and PLCb3 confirm 5.
Screening Cc1cc(Cl)ccc1OCC(=O)N1CCCN(C(=O)COc2ccc(Cl)cc2C)CC1 returned PLCg1 inh 10*, Arrestin-AP2 inh 8, NTR1 ag 8, PLC-beta3 inh 4, PLCgamma1 ctr -9 and PLCb3 confirm -4.
Screening CC(C)(C)n1nnnc1C(c1ccccc1)N1CCN(C(=O)C2CCCO2)CC1 (stereo not drawn) returned PLCg1 inh 9.9*, PLC-beta3 inh 4, PLCgamma1 ctr -6 and PLCb3 confirm 2.
`COc1ccc(CC2CCOC2=O)cc1` (stereo not drawn) gave PLCg1 inh 10*, Arrestin-AP2 inh -7, NTR1 ag -2, PLC-beta3 inh 3, PLCgamma1 ctr -7 and PLCb3 confirm -1.
CCOC(=O)Cn1nnc(-c2ccccc2)n1 was read as PLCg1 inh 3, Arrestin-AP2 inh 4, NTR1 ag 0, PLC-beta3 inh 14*, PLCgamma1 ctr -2 and PLCb3 confirm 2.
CCC(C(=O)OCC(=O)C1(O)CCC2C3CCC4=CC(=O)CCC4(C)C3C(O)CC21C)C(C)C (stereo not drawn) was read as PLCg1 inh 2, Arrestin-AP2 inh -8 and PLC-beta3 inh 3.
For CCn1ccnc1CNC(=O)C1CCC(=O)N(Cc2cccc(C(F)(F)F)c2)C1 (stereo not drawn) the results were PLCg1 inh 1, Arrestin-AP2 inh -9, NTR1 ag 0 and PLC-beta3 inh -6.
Screening Cc1ccc(C(=O)Oc2coc(CSc3nnc(NC(=O)C4CC4)s3)cc2=O)cc1C returned PLCg1 inh 11*, Arrestin-AP2 inh -6, PLC-beta3 inh 8, PLCgamma1 ctr 1 and PLCb3 confirm 1.
Screening COC(=O)C1CN(Cc2ccc(F)cc2)CCS(=O)(=O)N1Cc1ccc(C(F)(F)F)cc1 (stereo not drawn) returned PLCg1 inh -2 and PLC-beta3 inh -1.
`CC(NCc1ccc(OCc2ccc(Cl)cc2)cc1)C(O)c1ccccc1` (stereo not drawn) gave PLCg1 inh 19*, Arrestin-AP2 inh -6, NTR1 ag 32, PLC-beta3 inh -4, PLCgamma1 ctr 2 and PLCb3 confirm -2.
For O=C(Cn1nnc(-c2ccncc2)n1)Nc1ccc(F)cc1F the results were PLCg1 inh 1 and PLC-beta3 inh 1.
Cc1cc(Br)ccc1OCCCN1CCC(C(O)(c2ccccc2)c2ccccc2)CC1 was read as PLCg1 inh 1 and PLC-beta3 inh -3.
Screening O=C(NCCC1=CCCCC1)C1CCN(S(=O)(=O)c2ccccc2)CC1 returned PLCg1 inh 2, Arrestin-AP2 inh 6, NTR1 ag 2 and PLC-beta3 inh 1.
Screening CCOc1ccc(NC(=O)CC2SC(=O)N(c3ccccc3)C2=O)cc1 (stereo not drawn) returned PLCg1 inh 9.9*, Arrestin-AP2 inh -3, NTR1 ag 3, PLC-beta3 inh 4, PLCgamma1 ctr -9 and PLCb3 confirm -7.
